The record followed here is ChEMBL document CHEMBL1124490, “Hybrid molecules: growth inhibition of Leishmania donovani promastigotes by thiosemicarbazones of 3-carboxy-beta-carbolines” (J Med Chem, 1989).

What all share (assay type): functional
The subject of experiment [1] is Leishmania donovani. Put plainly: Percent inhibition on the biosynthesis of DNA of promastigotes of Leishmania donovani at 5.25 uM concentration. Put shortly: (§1)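 Promastigotes (5 x 10^6 cells/mL) were incubated with or without compound for 4 h, then pulsed for 1 h with a labelled precursor: [methyl-3H]thymidine 2.5 µCi/mL for DNA, [5-3H]uridine 2.5 µCi/mL for RNA, or [4,5-3H]leucine 5 µCi/mL for protein. Cells were washed in cold PBS and fractionated with TCA (cold-soluble pool, hot-soluble nucleic acid, insoluble protein). Protein was measured by Lowry.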

For experiment [2], the system named is Leishmania donovani. Put plainly: Percent inhibition on the biosynthesis of RNA of promastigotes of Leishmania donovani at 17.5 uM concentration. Put shortly:
as §1

For experiment [3], the system named is Leishmania donovani. Put plainly: Percent inhibition on the biosynthesis of RNA of promastigotes of Leishmania donovani at 3.5 uM concentration. Put shortly: as §1
Experiment [4] deals with Leishmania donovani. Put plainly: Percent inhibition on the biosynthesis of RNA of promastigotes of Leishmania donovani at 5.25 uM concentration. Put shortly:
as §1

The test system of experiment [5] is Leishmania donovani. Description: Percent inhibition on the biosynthesis of proteins of promastigotes of Leishmania donovani at 17.5 uM concentration. Put shortly: as §1
Experiment [6] has as its system Leishmania donovani. Description: Percent inhibition on the biosynthesis of proteins of promastigotes of Leishmania donovani at 3.5 uM concentration. Put shortly: as §1
Experiment [7] relates to Leishmania donovani. Put plainly: Percent inhibition on the biosynthesis of proteins of promastigotes of Leishmania donovani at 5.25 uM concentration. Put shortly:
as §1

Experiment [8] concerns Leishmania donovani. Put plainly: Percent inhibition on the growth of the promastigotes of Leishmania donovani at 17.5 uM concentration.
Experiment [9] has as its system Leishmania donovani. Put plainly: Percent inhibition on the growth of the promastigotes of Leishmania donovani at 3.5 uM concentration.
The test system of experiment [10] is Leishmania donovani. Description: Percent inhibition on the biosynthesis of DNA of promastigotes of Leishmania donovani at 3.5 uM concentration. Put shortly: as §1
Experiment [11] is described as follows: Concentration of compound provoking 50% inhibition on growth of Leishmania donovani promastigotes. The settings on record: read-out: I50. Put shortly: (§2)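 L. donovani LRC L-52 promastigotes were grown at 26 °C in 45% DMEM plus 45% RPMI 1640 (25 mM HEPES, pH 7.4) with 10% heat-inactivated FCS and antibiotics. Compound was added one day after seeding. Cells were counted by hemacytometer 3 days later, in duplicate flasks at two dilutions each, against untreated cultures. IC50 is the mean of five independent experiments.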

The test system of experiment [12] is Leishmania donovani. Put plainly: Concentration of compound provoking >99% irreversible after removal of drugs from culture medium inhibition on growth of Leishmania donovani promastigotes. Put shortly: (§3)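 Strain LRC L-52 promastigotes were exposed to compound for 3 days at 26 °C in DMEM/RPMI 1640 (HEPES, pH 7.4) with 10% heat-inactivated FCS. Cells were then centrifuged, washed free of drug and resuspended in fresh medium. They were counted by hemacytometer after 3 more days. The value is the concentration giving >99% irreversible growth inhibition.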

Experiment [13] concerns Leishmania donovani. Put plainly: Percent inhibition on the biosynthesis of DNA of promastigotes of Leishmania donovani at 17.5 uM concentration. Put shortly: as §1
Experiment [14] relates to Leishmania donovani. Put plainly: Percent inhibition on the biosynthesis of DNA of promastigotes of Leishmania donovani at 37 uM concentration. Put shortly: as §1
Experiment [15] has as its system Leishmania donovani. Description: Percent inhibition on the biosynthesis of RNA of promastigotes of Leishmania donovani at 3.7 uM concentration. Put shortly:
as §1

In experiment [16] the test system is Leishmania donovani. Put plainly: Percent inhibition on the biosynthesis of RNA of promastigotes of Leishmania donovani at 37 uM concentration. Put shortly:
as §1

For experiment [17], the system named is Leishmania donovani. Put plainly: Percent inhibition on the biosynthesis of proteins of promastigotes of Leishmania donovani at 3.7 uM concentration. Put shortly: as §1
Experiment [18] has as its system Leishmania donovani. Put plainly: Percent inhibition on the biosynthesis of proteins of promastigotes of Leishmania donovani at 37 uM concentration. Put shortly: as §1
Experiment [19] concerns Leishmania donovani. Description: Percent inhibition on the growth of the promastigotes of Leishmania donovani at 3.7 uM concentration.
Experiment [20] concerns Leishmania donovani. Put plainly: Percent inhibition on the biosynthesis of DNA of promastigotes of Leishmania donovani at 3.7 uM concentration. Put shortly:
as §1

Experiment [21] concerns Leishmania donovani. Description: Percent inhibition on the growth of the promastigotes of Leishmania donovani at 37 uM concentration.
Experiment [22] has as its system Leishmania donovani. Description: Percent inhibition on the biosynthesis of DNA of promastigotes of Leishmania donovani at 53 uM concentration. Put shortly: as §1
Experiment [23] concerns Leishmania donovani. Description: Percent inhibition on the biosynthesis of RNA of promastigotes of Leishmania donovani at 26.6 uM concentration. Put shortly:
as §1

The subject of experiment [24] is Leishmania donovani. Put plainly: Percent inhibition on the biosynthesis of RNA of promastigotes of Leishmania donovani at 53 uM concentration. Put shortly: as §1
Experiment [25] has as its system Leishmania donovani. Description: Percent inhibition on the biosynthesis of proteins of promastigotes of Leishmania donovani at 26.6 uM concentration. Put shortly: as §1
In experiment [26] the test system is Leishmania donovani. Description: Percent inhibition on the growth of the promastigotes of Leishmania donovani at 26.6 uM concentration.
For experiment [27], the system named is Leishmania donovani. Put plainly: Percent inhibition on the growth of the promastigotes of Leishmania donovani at 53 uM concentration.
In experiment [28] the test system is Leishmania donovani. Description: Concentration of compound provoking >99% irreversible after removal of drugs from culture medium inhibition on growth of Leishmania donovani promastigotes multiplication. Put shortly: as §3
Experiment [29] relates to Leishmania donovani. Put plainly: Percent inhibition on the biosynthesis of DNA of promastigotes of Leishmania donovani at 26.6 uM concentration. Put shortly:
as §1

Experiment [30] is described as follows: Concentration of compound provoking 50% inhibition on growth of Leishmania donovani promastigotes multiplication. As to conditions: read-out: I50. Put shortly:
as §2

Experiment [31] deals with Leishmania donovani. Put plainly: Percent inhibition on the biosynthesis of proteins of promastigotes of Leishmania donovani at 53 uM concentration. Put shortly: as §1

As usually defined, the inhibition is the percentage by which the read-out fell short of the control. A higher inhibition goes with strong suppression. For `C/C(=N\N=C(\N)S)c1cc2c3ccccc3nc-2c[nH]1`, the inhibition amounted to 0.5% with Leishmania donovani [1]; 98.7% in the experiment on Leishmania donovani [2]; 36% in the experiment with Leishmania donovani [3]; 52% with Leishmania donovani [4]; 95% in the experiment with Leishmania donovani [5]; 25% in the experiment on Leishmania donovani [6]. Moreover, the inhibition in the experiment with Leishmania donovani [7] is 36%; in the experiment with Leishmania donovani [8], 100%; in the experiment on Leishmania donovani [9], 68%; in the experiment on Leishmania donovani [10], 0%; with Leishmania donovani [13], 99.6%. Further, the IC50 in [11] is 2.5 µM. The compound also gave a concentration for >99% irreversible growth inhibition in the experiment with Leishmania donovani [12] of 17.5 µM.
Take `N=C(N)c1ccc(OCCCCCOc2ccc(C(=N)N)cc2)cc1` [PENTAMIDINE]: in experiment [11], the IC50 came to 0.56 µM. The concentration for >99% irreversible growth inhibition with Leishmania donovani [12] amounted to 1.1 µM.
Consider `CCOC(=O)c1cc2cc(/C=N/N=C(/N)S)[nH]cc-2n1`, for which the IC50 in [11] is greater than 50 µM. In the experiment with Leishmania donovani [12], this compound displayed a concentration for >99% irreversible growth inhibition greater than 75 µM.
With `N/C(S)=N/N=C/c1cc2c3ccccc3nc-2c[nH]1`, the inhibition in the experiment on Leishmania donovani [14] turned out to be 99.7%; with Leishmania donovani [15] it was 34%; in the experiment on Leishmania donovani [16], 96%; in the experiment with Leishmania donovani [17], 7%; with Leishmania donovani [18] it was 81%; in the experiment with Leishmania donovani [19], 37%. The inhibition with Leishmania donovani [20] amounted to 89%; in the experiment on Leishmania donovani [21], 90%. In experiment [11], the IC50 was determined as 5 µM. Moreover, in the experiment with Leishmania donovani [12], the concentration for >99% irreversible growth inhibition came out at 40 µM.
Regarding `N/C(S)=N/N=C/c1ccccn1`, the inhibition was determined as 95% in the experiment with Leishmania donovani [22]; 50% in the experiment on Leishmania donovani [23]; 53% with Leishmania donovani [24]; 20% in the experiment with Leishmania donovani [25]; 56% in the experiment with Leishmania donovani [26]; 78% in the experiment on Leishmania donovani [27]. In addition, the results for the inhibition with Leishmania donovani [29] and in the experiment with Leishmania donovani [31] were 90% and 17%, respectively. Moreover, the Imax in the experiment with Leishmania donovani [28] is 67 µM. Further, the IC50 in [30] was 29 µM.
As for `COC(=O)c1cc2c(cn1)[nH]c1ccccc12` [BETA-CCM], the IC50 in experiment [11] was greater than 50 µM.
